Laboratory results as given in ChEMBL document CHEMBL4017519, “Development of (4-Cyanophenyl)glycine Derivatives as Reversible Inhibitors of Lysine Specific Demethylase 1” (J Med Chem, 2017).
Active and inactive are the calls of the source. The calls are words filed in the database; no cut-off is given here.

Experiments:
[1] = biological target: T1, Lysine-specific histone demethylase 1A (Homo sapiens, UniProt O60341); assay: Inhibition of N-terminal truncated human LSD1 (151 to 852 residues) expressed in Escherichia coli after 30 mins using histone H3(1-21)K4(Me1) biotin peptide as substrate by TR-FRET assay
[2] = biological target: T1, Lysine-specific histone demethylase 1A; assay: Binding affinity to LSD1 (unknown origin) by SPR analysis
[3] = Apparent permeability across apical to basolateral side in human Caco2 cells; assay type: ADME, cell-based; conditions: Caco-2
[4] = biological target: T1, Lysine-specific histone demethylase 1A; assay: Inhibition of LSD1 in human THP1 cells assessed as induction of CD86 expression after 48 hrs by flow cytometric analysis; assay type: cell-based
[5] = Efflux ratio of apparent permeability in human Caco2 cells; assay type: ADME, cell-based; conditions: Caco-2
[6] = test system: THP-1; assay: Induction of apoptosis in human THP1 cells at 10 uM after 4 days by Annexin V-perCP EF710/7AAD double staining based FACS analysis; assay type: functional, cell-based
Procedure, shortened: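 THP-1 cells in liquid culture with 10 μM compound or vehicle for 4 days, then stained with an Annexin V/7-AAD kit per manufacturer and analysed by flow cytometry. Early apoptotic = Annexin V-pos/7-AAD-neg; apoptotic = Annexin V-pos/7-AAD-pos. One-way ANOVA with Dunnett's tests.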

[7] = test system: MV4-11; assay: Anticlonogenic activity against human MV4-11 cells at 10 uM after 7 days; assay type: functional, cell-based
[8] = test system: THP-1; assay: Anticlonogenic activity against human THP1 cells at 10 uM after 7 days; assay type: functional, cell-based
[9] = Half life in mouse liver microsomes; assay type: ADME, microsome
[10] = test system: Liver; assay: Intrinsic clearance in mouse liver microsomes assessed per […]; assay type: ADME, microsome
[11] = biological target: Voltage-gated inwardly rectifying potassium channel KCNH2 (Homo sapiens, UniProt Q12809); assay: Inhibition of human hERG by patch clamp method
[12] = species: Homo sapiens; assay: Selectivity ratio of IC50 for human ERG to IC50 for N-terminal truncated human LSD1 (151 to 852 residues) expressed in Escherichia coli
[13] = biological target: T1, Lysine-specific histone demethylase 1A; assay: Competitive binding affinity to LSD1 (unknown origin) in presence of tranylcypromine
[14] = biological target: T1, Lysine-specific histone demethylase 1A; assay: Inhibition of LSD1 in human THP1 cells assessed as induction of CD86 expression at 50 uM after 48 hrs by flow cytometric analysis; assay type: cell-based
Procedure, shortened: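 THP-1 AML cells grown in RPMI with 10% FBS and 2 mM L-glutamine, exposed to compound or DMSO vehicle at 50 μM for 48 h at 1×10^5 cells/ml. Cells were pelleted and stained with CD86-PerCP EF710 antibody in phenol red-free RPMI with 5 mM EDTA and 2% BSA for 10 min at 4 °C, then washed and analysed by flow cytometry.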

Chain of Voltage-gated inwardly rectifying potassium channel KCNH2 (Q12809 whole entry, the tested form may be a part): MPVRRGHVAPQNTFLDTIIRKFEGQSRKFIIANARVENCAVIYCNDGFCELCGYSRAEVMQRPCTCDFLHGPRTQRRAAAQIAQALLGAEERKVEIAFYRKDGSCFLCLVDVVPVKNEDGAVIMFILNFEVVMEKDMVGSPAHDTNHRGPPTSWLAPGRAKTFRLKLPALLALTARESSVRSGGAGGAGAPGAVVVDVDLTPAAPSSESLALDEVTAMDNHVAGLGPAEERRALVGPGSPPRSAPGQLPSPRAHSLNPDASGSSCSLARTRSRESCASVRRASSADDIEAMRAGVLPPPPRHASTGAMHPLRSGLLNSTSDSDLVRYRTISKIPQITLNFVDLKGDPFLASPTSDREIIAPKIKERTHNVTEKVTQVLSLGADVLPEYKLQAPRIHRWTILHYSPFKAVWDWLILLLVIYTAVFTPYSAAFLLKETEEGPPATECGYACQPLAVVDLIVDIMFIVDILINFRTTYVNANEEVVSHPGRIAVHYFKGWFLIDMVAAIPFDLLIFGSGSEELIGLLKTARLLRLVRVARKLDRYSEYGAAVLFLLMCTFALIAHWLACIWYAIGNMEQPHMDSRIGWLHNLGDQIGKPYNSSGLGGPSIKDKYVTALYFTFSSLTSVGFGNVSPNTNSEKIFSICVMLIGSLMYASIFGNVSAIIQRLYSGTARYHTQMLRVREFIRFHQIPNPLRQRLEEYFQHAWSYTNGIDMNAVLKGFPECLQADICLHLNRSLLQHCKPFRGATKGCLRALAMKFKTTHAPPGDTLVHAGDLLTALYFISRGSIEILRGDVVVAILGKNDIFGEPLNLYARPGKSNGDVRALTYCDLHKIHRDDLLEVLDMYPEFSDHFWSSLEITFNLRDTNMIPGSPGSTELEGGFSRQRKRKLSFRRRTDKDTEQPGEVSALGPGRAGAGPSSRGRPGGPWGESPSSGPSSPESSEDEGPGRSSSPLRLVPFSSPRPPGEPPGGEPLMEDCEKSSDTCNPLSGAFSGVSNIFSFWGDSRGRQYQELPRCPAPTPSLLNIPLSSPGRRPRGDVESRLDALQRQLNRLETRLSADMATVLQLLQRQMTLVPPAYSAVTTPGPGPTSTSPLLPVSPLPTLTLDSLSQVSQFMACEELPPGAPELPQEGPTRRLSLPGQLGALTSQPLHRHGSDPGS

Row | SMILES | IC50 [1] [nM] | Kd [2] [nM] | also measured
1 | Cc1ccc(S(=O)(=O)N(CC(=O)NC2CCNCC2)c2ccc(C#N)cc2)cc1 | 15600 | 6500 | –
2 | CNC1CCN(C(=O)CN(c2ccc(C#N)cc2)S(=O)(=O)c2ccc(C)cc2)CC1 | 7500 | 2900 | –
3 | COc1ccc(CN(CC(=O)N2CCC3(CC2)CNC3)c2ccc(C#N)cc2)cc1F | 83 | 32 | Papp A→B [3]: 0.09 ×10⁻⁶ cm/s; EC50 [4]: 670 nM; efflux ratio [5]: 58; Activity [6]: Active; Activity [7]: Active; Activity [8]: Active; half-life [9]: > 16.7 h; CLint [10]: < 1 µL/min; IC50 [11]: 20100 nM; Ratio IC50 [12]: 30
4 | Cc1ccc(S(=O)(=O)N(CC(=O)N2CCC[C@@H](N)C2)c2ccc(C#N)cc2)cc1 | 13900 | 4500 | –
5 | N#Cc1ccc(N(CC(=O)N2CCC(N)CC2)Cc2ccc(C#N)c(F)c2)cc1 | 5500 | 1900 | –
6 | Cc1ccc(S(=O)(=O)N(CC(=O)N2CCC(N)CC2)c2ccc(C#N)cc2)cc1 | 7600 | 2600 | –
7 | COc1cc(N(CC(=O)N2CCC(N)CC2)S(=O)(=O)c2ccc3c(c2)CCN3C(C)=O)ccc1-n1nc(C)cc1C | > 30000 | > 100000 | –
8 | N#Cc1ccc(N(CC(=O)N2CCC(CN)CC2)Cc2ccc(Cl)cc2)cc1 | 400 | 290 | –
9 | Cc1ccc(S(=O)(=O)N(CC(=O)N2CC[C@@H](N)C2)c2ccc(C#N)cc2)cc1 | 16400 | 3200 | –
10 | COc1ccc(CN(CC(=O)N2CCC(CN)CC2)c2ccc(C#N)cc2)cc1F | 210 | 58 | Papp A→B [3]: 0.26 ×10⁻⁶ cm/s; EC50 [4]: 4100 nM; efflux ratio [5]: 58; half-life [9]: 5.08 h; CLint [10]: 4.5 µL/min; IC50 [11]: 12400 nM
11 | Cn1ncc2cc(CN(CC(=O)N3CCC(N)CC3)c3ccc(C#N)cc3)ccc21 | 620 | 140 | –
12 | N#Cc1ccc(N(CC(=O)N2CCC(CN)CC2)Cc2ccc(C(N)=O)cc2)cc1 | 830 | 490 | –
13 | Cc1ccc(S(=O)(=O)N(CC(=O)N2C[C@@H]3C[C@H]2CN3)c2ccc(C#N)cc2)cc1 | 13100 | 2400 | –
14 | N#Cc1ccc(N(CC(=O)N2CCC(N)CC2)Cc2ccccc2)cc1 | 4100 | 1100 | –
15 | Cc1ccc(S(=O)(=O)N(CC(=O)Nc2cccnc2)c2ccc(C#N)cc2)cc1 | > 150000 | 90000 | –
16 | Cc1ccc(-c2ncc(OC[C@H]3CCNC3)cc2-c2ccc(C#N)cc2)cc1 | – | 9 | Papp A→B [3]: 5.6 ×10⁻⁶ cm/s; EC50 [4]: 300 nM; Activity [6]: Active; Activity [7]: Active; Activity [8]: Active; half-life [9]: 6.73 h; CLint [10]: 3.43 µL/min; IC50 [11]: 3200 nM
17 | Cn1cc2cc(N(CC(=O)N3CCC[C@@H](N)C3)S(=O)(=O)c3ccc(C#N)cc3)ccc2n1 | 30000 | 9600 | –
18 | Cc1ccc(S(=O)(=O)N(CC(=O)N2CCC(N(C)C)CC2)c2ccc(C#N)cc2)cc1 | 12600 | 2900 | –

Row | SMILES | IC50 [1] [nM] | Kd [2] [nM] | also measured
19 | COc1cc(NS(=O)(=O)c2ccc3c(c2)cc(C)c(=O)n3C)ccc1-n1nc(C)cc1C | 430 | – | Activity [13]: inactive; inhibition [14]: inactive
20 | Cc1ccc(CN(CC(=O)N2CCC(CN)CC2)c2ccc(C#N)cc2)cc1 | 290 | 110 | –
21 | CC(=O)N1CCc2cc(S(=O)(=O)N(CC(=O)N3CCC[C@@H](N)C3)c3ccc(C#N)cc3)ccc21 | 5200 | 2400 | –
22 | CC(=O)Nc1ccc(S(=O)(=O)Nc2ccc(C#N)cc2)cc1 | – | 9500 | –
23 | Cc1ccc(S(=O)(=O)N(CC(=O)N[C@@H]2CN3CCC2CC3)c2ccc(C#N)cc2)cc1 | 14200 | 3500 | –
24 | COc1ccc(CN(CC(=O)N2CCC(N)CC2)c2ccc(C#N)cc2)cc1F | 810 | 190 | Papp A→B [3]: 0.44 ×10⁻⁶ cm/s; half-life [9]: 6.42 h; CLint [10]: 3.6 µL/min
25 | Cc1ccc(S(=O)(=O)N(CC(=O)N[C@H]2CN3CCC2CC3)c2ccc(C#N)cc2)cc1 | 11900 | 3600 | –
26 | Cc1ccc(CN(CC(=O)N2CCC(N)CC2)c2ccc(C#N)cc2)cc1 | 1300 | 430 | –
27 | Cc1ccc(S(=O)(=O)N(CC(=O)N2CCC[C@H](N)C2)c2ccc(C#N)cc2)cc1 | 24300 | 10300 | –
28 | CC(=O)N1CCc2cc(S(=O)(=O)N(CC(=O)N3CCC(N)CC3)c3ccc(C#N)cc3)ccc21 | 4400 | 1800 | –
29 | COc1cc(NS(=O)(=O)c2ccccc2)ccc1-n1nc(C)cc1C | 40000 | – | –
30 | N#Cc1ccc(N(CC(=O)N2CCC(CN)CC2)Cc2ccc(F)cc2)cc1 | 1300 | 460 | –
31 | COc1cc(NS(=O)(=O)c2ccc3c(c2)CCN3C(C)=O)ccc1-n1nc(C)cc1C | 1600 | > 100000 | –
32 | Cc1ccc(S(=O)(=O)N(CC(=O)N2CC[C@H](N)C2)c2ccc(C#N)cc2)cc1 | 22700 | 4700 | –
33 | Cc1ccc(S(=O)(=O)N(CC(=O)N2CCC(C)(N)CC2)c2ccc(C#N)cc2)cc1 | 5200 | 2500 | –
34 | N#Cc1ccc(N(CC(=O)N2CCC(CN)CC2)Cc2cccc(C(N)=O)c2)cc1 | 1000 | 420 | –
35 | COc1ccc(CN(CC(=O)N2CCC(F)(CN)CC2)c2ccc(C#N)cc2)cc1F | 990 | 230 | –
